Compound activity as filed in PubChem BioAssay.
Bcl-W Bim block = inhibitors of Bim-Bcl-W interaction, human; bead-based flow cytometry, Bim peptide-Bcl-W binding; 190,000 compounds, 0.02% hits; Q92843; inhibition, % at 10 µM;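 further: 0% = bound tracer without compound and 100% = peptide blocker; higher means less fluorescent Bim peptide bound to Bcl-W beads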
Target sequence (Q92843 whole entry, looked up): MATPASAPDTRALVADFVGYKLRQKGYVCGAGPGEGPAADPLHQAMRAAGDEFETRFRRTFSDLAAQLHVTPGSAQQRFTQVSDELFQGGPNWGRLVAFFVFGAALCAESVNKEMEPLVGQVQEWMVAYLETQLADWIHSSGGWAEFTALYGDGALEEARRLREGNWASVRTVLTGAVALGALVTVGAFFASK
Rad51 HR inh = blocks human Rad51 in homologous recombination | Q06609 | hRad51 DNA strand exchange, fluorescence dequenching | inhibition, % at 10 µM | 200,000 compounds, 0.085% hits | AID 1385;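 active means inhibition above 40% at the single screening dose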;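 further: 0% = DMSO control wells and 100% = blanks with heterologous ssDNA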
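System: hRad51 filaments on single-stranded DNA; reagent: Fluorescein- and BHQ1-tagged 47-mer duplex; compound dosing: one concentration, 10 µM final; timing: filaments 15 min 37 °C, then compound 30 min; measured by: fluorescein emission 520 nm, excitation 485 nm; benchmarks: per-plate controls and blanks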
Bim-Bcl-XL = disrupts Bim peptide binding to human Bcl-XL; inhibition, % at 10 µM; 190,000 compounds, 0.04% hits; AID 1007; bead flow cytometry, fluorescence; Q07817
Bim-Bfl-1 = disrupts Bim binding to human Bfl-1; Q16548; Bead-based flow cytometry, Bim-Bfl-1 binding inhibition; inhibition, % at 10 µM; 190,000 compounds, 0.12% hits;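 further: 0% = wells without compound plus tracer and 100% = blocker peptide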
Target sequence (Q16548 whole entry, looked up): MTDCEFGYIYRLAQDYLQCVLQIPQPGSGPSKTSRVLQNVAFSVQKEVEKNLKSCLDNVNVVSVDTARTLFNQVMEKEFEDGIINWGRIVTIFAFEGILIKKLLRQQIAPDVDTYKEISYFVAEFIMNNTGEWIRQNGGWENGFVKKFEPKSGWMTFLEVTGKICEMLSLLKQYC
Bim-Bcl-2 = human Bim-Bcl-2 interaction inhibition; Bead-based flow cytometry, Bim peptide-Bcl-2 binding; inhibition, % at 10 µM; AID 950; 190,000 compounds, 0.06% hits; P10415; in the data active means inhibition above about 40%;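 further: 0% = no compound wells with probe peptide and 100% = reference peptide inhibitor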
Bcl-B Bim block = inhibitors of Bim-Bcl-B interaction, human | Q9HD36 | bead-based flow cytometry, Bim peptide-Bcl-B binding | inhibition, % at 10 µM | 190,000 compounds, 0.073% hits | AID 951;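 further: 0% = tracer peptide without compound and 100% = reference inhibitor peptide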
Bim-BclXL dose = dose-response confirmed modulator of Bim binding to human Bcl-XL; 40 tested, under 10 active; bead-based flow cytometry; AID 2084; shares compounds with Bim-Bfl-1; inhibition of binding at 100 µM; call rule not given here
Active calls of the source: *. Only some compounds are listed: those with a hit (about 0.23% of all), similar ones and a draw of the others. Unless noted, no stated cut-off is given here; in the data, active means inhibition above about 40%.

Screening CCOC(=O)c1[nH]ncc1CN1CCCC(C(=O)c2cccc(Cl)c2)C1 (stereo not given) returned Rad51 HR inh 2.
`CC(C)(C)P(=O)(N1CCOCC1)N1CCOCC1` gave Bcl-W Bim block 0, Rad51 HR inh -6, Bim-Bcl-XL -1, Bim-Bfl-1 -1, Bim-Bcl-2 -2 and Bcl-B Bim block -4.
C[N+](C)(C)c1ccccc1 was read as Bcl-W Bim block -3, Rad51 HR inh 29, Bim-Bcl-XL -2, Bim-Bfl-1 -4, Bim-Bcl-2 -2 and Bcl-B Bim block -6.
O=C1NC(=O)C2(Cc3c(nc4ccccn4c3=O)N3CCCCCC32)C(=O)N1Cc1ccccc1 (stereo not given) was read as Bcl-W Bim block 0, Rad51 HR inh 2, Bim-Bcl-XL -4, Bim-Bfl-1 -1, Bim-Bcl-2 4, Bcl-B Bim block 59* and Bim-BclXL dose 3.8.
Screening COc1ccccc1CCNC1C2CC3CC(C2)CC1C3 (stereo not given) returned Bcl-W Bim block -3, Rad51 HR inh 22, Bim-Bcl-XL -7, Bim-Bfl-1 0, Bim-Bcl-2 0 and Bcl-B Bim block -8.
O=P(OCC(F)(F)C(F)F)(N1CCOCC1)N1CCOCC1 was read as Bcl-W Bim block -2, Rad51 HR inh 89*, Bim-Bcl-XL -5, Bim-Bfl-1 -11, Bim-Bcl-2 -12 and Bcl-B Bim block -9.
Screening COc1ccc(C2CN(C)CC2C(=O)c2ccc(F)cc2)cc1Cl (stereo not given) returned Bcl-W Bim block 2, Rad51 HR inh 23, Bim-Bcl-XL 4, Bim-Bfl-1 59*, Bim-Bcl-2 81* and Bcl-B Bim block 77*.
For O=C(NCCN1CCOCC1)c1ccc(Cl)nc1 the results were Rad51 HR inh 40*.
Screening COC(=O)C1=C(c2cc3ccccc3o2)C[C@@H]2CC[C@H]1N2C(=O)NCCO returned Rad51 HR inh -4.
Screening Cc1ccc2c(c1)C1CN(C)CCC1N2C(=O)Nc1cccc(Cl)c1 (stereo not given) returned Bcl-W Bim block 16, Rad51 HR inh -1, Bim-Bcl-XL 19 and Bim-Bcl-2 85*.
`Cc1ccc(-c2nc(N3CCOCC3)s[n+]2-c2ccccc2)cc1` gave Bcl-W Bim block 4, Rad51 HR inh 6, Bim-Bcl-XL 11, Bim-Bfl-1 53*, Bim-Bcl-2 13 and Bcl-B Bim block -42.
CCCCCn1c(N)c(C(=O)NCCN2CCOCC2)c2nc3ccccc3nc21 was read as Bcl-W Bim block -1, Rad51 HR inh -2, Bim-Bcl-XL 1, Bim-Bfl-1 1, Bim-Bcl-2 0 and Bcl-B Bim block -4.
COC(=O)C1C2c3ccccc3OC1(C)N=c1s/c(=C/c3cnn(C)c3C)c(=O)n12 (stereo not given) was read as Bcl-W Bim block 19, Rad51 HR inh 6, Bim-Bcl-XL 18, Bim-Bfl-1 11, Bim-Bcl-2 27 and Bcl-B Bim block 73*.
For Cc1ccc2c(c1)C1CN(C)CCC1N2C(=S)Nc1cccnc1 (stereo not given) the results were Bcl-W Bim block -1, Rad51 HR inh -39, Bim-Bcl-XL -2, Bim-Bfl-1 -4, Bim-Bcl-2 -3 and Bcl-B Bim block -7.
